Data set [1] has as its target T1, Fatty-acid amide hydrolase 1 (Rattus norvegicus, UniProt P97612).
T1 sequence (P97612 whole entry): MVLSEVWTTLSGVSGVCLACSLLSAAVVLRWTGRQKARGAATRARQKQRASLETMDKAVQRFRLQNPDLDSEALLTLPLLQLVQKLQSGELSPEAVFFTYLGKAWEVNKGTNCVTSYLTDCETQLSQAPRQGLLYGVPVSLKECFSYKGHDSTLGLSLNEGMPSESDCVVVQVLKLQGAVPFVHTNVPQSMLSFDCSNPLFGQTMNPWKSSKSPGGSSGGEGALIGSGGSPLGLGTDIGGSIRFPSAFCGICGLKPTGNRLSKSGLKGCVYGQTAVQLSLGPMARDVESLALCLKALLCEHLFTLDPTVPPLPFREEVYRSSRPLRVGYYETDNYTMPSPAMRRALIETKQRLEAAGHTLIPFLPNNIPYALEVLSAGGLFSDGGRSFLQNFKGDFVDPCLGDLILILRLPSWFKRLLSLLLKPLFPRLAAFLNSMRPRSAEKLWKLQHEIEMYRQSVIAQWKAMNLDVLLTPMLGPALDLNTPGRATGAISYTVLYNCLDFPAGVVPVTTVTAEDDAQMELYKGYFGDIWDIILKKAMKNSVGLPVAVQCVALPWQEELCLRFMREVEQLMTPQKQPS
Briefly: Inhibition of rat recombinant His/GST-tagged FAAH expressed in Escherichia coli cells using AAMCA as substrate incubated for 15 mins followed by substrate addition and measured after every 20 mins for 4 hrs by fluorescence based assay. The essentials: (§1)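 Fluorescent enzyme assay in throughput format. Human recombinant FAAH or purified rat FAAH used arachidonoyl 7-amino-4-methylcoumarin amide as substrate; human recombinant MGL was run by a similar fluorometric procedure.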

Data set [2] in a line: Drug concentration in plasma (unknown origin) at 2 mg/kg, iv measured after 15 mins. The format is ADME, organism-based. The essentials:
(§2)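 Cassette pharmacokinetics: compounds given together at 2 mg/kg iv; brain and plasma levels (µg/mL) measured at 15 min.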

A short description of data set [3]: Selectivity ratio of IC50 for human recombinant His-tagged MGL expressed in Escherichia coli BL21 DE3 cells to IC50 for rat recombinant His/GST-tagged FAAH expressed in Escherichia coli cells by fluorescence based assay.
The target of data set [4] is Cannabinoid receptor 1 (Rattus norvegicus) (UniProt P20272). As to the kind of experiment: Displacement of [3H]CP55940 from CB1 receptor in rat brain by competition-equilibrium binding analysis. It counts as tissue-based. An outline of the steps:
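Rat brain membranes as CB1 source; competition-equilibrium binding against [3H]CP-55,940.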
Target sequence in this assay (P20272 whole entry): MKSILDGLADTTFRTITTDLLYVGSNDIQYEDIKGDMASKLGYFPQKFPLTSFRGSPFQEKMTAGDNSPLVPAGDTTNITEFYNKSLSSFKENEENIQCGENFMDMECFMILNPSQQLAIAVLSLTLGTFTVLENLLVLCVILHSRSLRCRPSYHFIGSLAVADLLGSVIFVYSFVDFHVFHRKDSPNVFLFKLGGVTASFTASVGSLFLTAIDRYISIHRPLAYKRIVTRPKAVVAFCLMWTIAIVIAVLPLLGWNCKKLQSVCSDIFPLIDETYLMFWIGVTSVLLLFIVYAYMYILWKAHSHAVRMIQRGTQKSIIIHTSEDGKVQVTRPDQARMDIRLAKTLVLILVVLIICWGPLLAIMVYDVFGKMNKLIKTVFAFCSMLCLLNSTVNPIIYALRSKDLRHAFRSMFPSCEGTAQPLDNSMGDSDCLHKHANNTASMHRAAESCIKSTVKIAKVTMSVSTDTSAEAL

The nature of data set [5]: Stability in rat plasma assessed as half life. It counts as ADME, cell-free. An outline of the steps: (§3)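 Stability assessed as half-life in human, rat and mouse plasma and gastric fluid, and in human, rat and mouse liver microsomal preparations.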
A further data set concerns the target T2, Monoglyceride lipase (Homo sapiens, UniProt Q99685).
T2 sequence (Q99685 whole entry): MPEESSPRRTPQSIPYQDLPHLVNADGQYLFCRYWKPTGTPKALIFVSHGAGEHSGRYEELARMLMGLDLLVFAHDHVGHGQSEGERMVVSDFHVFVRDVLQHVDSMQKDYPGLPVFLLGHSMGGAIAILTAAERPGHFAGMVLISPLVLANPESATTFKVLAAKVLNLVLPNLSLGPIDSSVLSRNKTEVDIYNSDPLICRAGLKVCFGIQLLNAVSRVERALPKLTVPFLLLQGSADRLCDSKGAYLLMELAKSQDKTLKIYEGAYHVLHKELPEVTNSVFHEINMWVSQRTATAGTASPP
Briefly: Inhibition of human recombinant His-tagged MGL expressed in Escherichia coli BL21 DE3 cells using AHMMCE as substrate preincubated with enzyme for 15 mins followed by substrate addition and measured after every 15 mins for 3 hrs by fluorescence based assay. An outline of the steps:
as §1

Data set [6] is described as follows: Ratio of IC50 for rat recombinant His/GST-tagged FAAH expressed in Escherichia coli cells to IC50 for human recombinant MBP-tagged FAAH expressed in Escherichia coli cells by fluorescence based assay.
Data set [7] deals with Cannabinoid receptor 2 (Homo sapiens) (UniProt P34972). Briefly: Displacement of [3H]CP55940 from human CB2 receptor expressed in HEK293 cells by competition-equilibrium binding analysis. The format is cell-based. The essentials: (§4)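 HEK293 cell membranes expressing mouse or human CB2; competition-equilibrium binding against [3H]CP-55,940.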
Cannabinoid receptor 2 (Homo sapiens), sequence (P34972 whole entry): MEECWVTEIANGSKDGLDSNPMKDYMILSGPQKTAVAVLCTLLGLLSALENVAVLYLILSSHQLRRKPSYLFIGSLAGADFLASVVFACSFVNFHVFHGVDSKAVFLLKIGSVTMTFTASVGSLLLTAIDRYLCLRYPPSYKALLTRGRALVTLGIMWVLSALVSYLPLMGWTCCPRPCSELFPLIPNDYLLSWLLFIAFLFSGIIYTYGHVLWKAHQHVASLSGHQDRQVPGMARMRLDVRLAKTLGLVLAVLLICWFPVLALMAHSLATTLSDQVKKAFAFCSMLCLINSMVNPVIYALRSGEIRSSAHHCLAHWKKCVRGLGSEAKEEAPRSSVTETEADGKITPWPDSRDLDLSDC
Data set [8] can be described thus: Stability in mouse gastric fluid assessed as half life. It counts as ADME, tissue-based, Gastric juice. The essentials:
as §3

Data set [9] has as its target Cannabinoid receptor 2 (Mus musculus) (UniProt P47936). Briefly: Displacement of [3H]CP55940 from mouse CB2 receptor expressed in HEK293 cells by competition-equilibrium binding analysis. It counts as cell-based. The essentials: as §4
Data set [10] can be described thus: Stability in rat liver microsomes assessed as half life. It counts as ADME, Microsome. An outline of the steps:
as §3

A short description of data set [11]: Stability in human gastric fluid assessed as half life. The format is ADME, tissue-based, Gastric juice. An outline of the steps:
as §3

Data set [12] is filed under the species Homo sapiens. As to the kind of experiment: Selectivity ratio of IC50 for human recombinant His-tagged MGL expressed in Escherichia coli BL21 DE3 cells to IC50 for human recombinant MBP-tagged FAAH expressed in Escherichia coli cells by fluorescence based assay.
Data set [13] is filed under the species Homo sapiens. Briefly: Selectivity ratio of IC50 for human full length ABHD6 expressed in Escherichia coli cells to IC50 for human recombinant MBP-tagged FAAH expressed in Escherichia coli cells by fluorescence based assay.
Data set [14] concerns the target T3, Fatty-acid amide hydrolase 1 (Homo sapiens, UniProt O00519).
T3 sequence (O00519 whole entry): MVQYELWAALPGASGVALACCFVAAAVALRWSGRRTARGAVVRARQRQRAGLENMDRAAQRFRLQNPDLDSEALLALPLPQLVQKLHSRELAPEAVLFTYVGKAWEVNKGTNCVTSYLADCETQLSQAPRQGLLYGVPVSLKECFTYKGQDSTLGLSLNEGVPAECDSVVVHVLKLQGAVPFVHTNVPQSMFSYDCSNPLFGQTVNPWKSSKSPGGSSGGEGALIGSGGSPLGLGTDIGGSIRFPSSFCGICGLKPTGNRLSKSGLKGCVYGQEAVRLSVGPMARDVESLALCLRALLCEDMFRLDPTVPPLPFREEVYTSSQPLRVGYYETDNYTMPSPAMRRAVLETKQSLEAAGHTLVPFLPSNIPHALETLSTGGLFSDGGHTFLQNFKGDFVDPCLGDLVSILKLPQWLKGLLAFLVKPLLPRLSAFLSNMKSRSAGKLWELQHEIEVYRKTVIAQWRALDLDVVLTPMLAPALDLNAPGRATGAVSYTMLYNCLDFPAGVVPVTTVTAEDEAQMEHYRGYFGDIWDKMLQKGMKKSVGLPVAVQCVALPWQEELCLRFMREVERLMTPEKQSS
Briefly: Inhibition of human recombinant MBP-tagged FAAH expressed in Escherichia coli cells using AAMCA as substrate incubated for 15 mins followed by substrate addition and measured after every 20 mins for 4 hrs by fluorescence based assay. The essentials: as §1

A short description of data set [15]: Drug concentration in brain (unknown origin) at 2 mg/kg, iv measured after 15 mins. The format is ADME, organism-based. The following applies: read-out: Ct. An outline of the steps: as §2
The nature of data set [16]: Stability in mouse plasma assessed as half life. It counts as ADME, cell-free. An outline of the steps:
as §3

Data set [17] is described as follows: Stability in mouse liver microsomes assessed as half life. It counts as ADME, Microsome. The essentials: as §3
The nature of data set [18]: Selectivity ratio of IC50 for human full length ABHD6 expressed in Escherichia coli cells to IC50 for rat recombinant His/GST-tagged FAAH expressed in Escherichia coli cells by fluorescence based assay.
Data set [19] addresses Cannabinoid receptor 1 (Rattus norvegicus) (UniProt P20272). Briefly: Displacement of [3H]CP55940 from CB1 receptor in rat brain by competition-equilibrium binding analysis.
Target sequence in this assay (P20272 whole entry, looked up): as the sequence (P20272 whole entry) above
Data set [20] in a line: Stability in human plasma assessed as half life. It counts as ADME, cell-free. The essentials:
as §3

Data set [21] in a line: Stability in rat gastric fluid assessed as half life. The format is ADME, tissue-based, Gastric juice. The essentials: as §3
A short description of data set [22]: Stability in human liver microsomes assessed as half life. The format is ADME, Microsome. The essentials: as §3
In data set [23] the target is T4, Monoglyceride lipase (Rattus norvegicus) (UniProt Q8R431).
T4 sequence (whole entry): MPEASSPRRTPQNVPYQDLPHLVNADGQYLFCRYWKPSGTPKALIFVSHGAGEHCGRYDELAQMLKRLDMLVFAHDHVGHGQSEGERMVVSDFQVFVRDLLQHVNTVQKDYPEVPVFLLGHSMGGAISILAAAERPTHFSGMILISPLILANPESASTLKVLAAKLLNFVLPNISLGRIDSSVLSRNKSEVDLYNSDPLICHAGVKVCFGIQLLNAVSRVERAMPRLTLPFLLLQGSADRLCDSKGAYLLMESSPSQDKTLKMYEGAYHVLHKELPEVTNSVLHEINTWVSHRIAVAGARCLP
As to the kind of experiment: Inhibition of MGL in rat brain at 10 uM incubated for 30 mins followed by incubation with FP-Rh probe for 45 mins by ABPP assay. The format is tissue-based. The essentials:
(§5)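 Gel-based competitive ABPP on rat brain membrane homogenates (10 mg/mL protein). Compound at 1 and 10 μM or DMSO for 30 min at room temperature, then 10 μM rhodamine-tagged fluorophosphonate probe for 45 min at room temperature. FAAH was run with a reference FAAH inhibitor at 10 μM as positive control. Serine hydrolase labelling read by in-gel fluorescence.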

Data set [24] deals with T5, Monoacylglycerol lipase ABHD6 (Rattus norvegicus) (UniProt Q5XI64).
T5 sequence (whole entry): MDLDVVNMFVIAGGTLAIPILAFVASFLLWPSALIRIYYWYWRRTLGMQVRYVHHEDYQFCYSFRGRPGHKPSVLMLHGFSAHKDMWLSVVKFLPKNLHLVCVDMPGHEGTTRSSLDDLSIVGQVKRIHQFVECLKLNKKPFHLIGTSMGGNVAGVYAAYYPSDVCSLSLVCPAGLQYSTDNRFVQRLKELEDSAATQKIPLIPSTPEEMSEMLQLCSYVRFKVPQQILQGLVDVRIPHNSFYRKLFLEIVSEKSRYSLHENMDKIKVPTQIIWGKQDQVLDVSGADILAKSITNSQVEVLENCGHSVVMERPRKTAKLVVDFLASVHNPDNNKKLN
As to the kind of experiment: Inhibition of ABHD6 in rat brain at 10 uM incubated for 30 mins followed by incubation with FP-Rh probe for 45 mins by ABPP assay. The format is tissue-based. The essentials: as §5

For data set [25], the target named is T6, Fatty-acid amide hydrolase 1 (Rattus norvegicus) (UniProt P97612).
T6 sequence (whole entry): T1 sequence (P97612 whole entry)
Briefly: Inhibition of FAAH in rat brain at 10 uM incubated for 30 mins followed by incubation with FP-Rh probe for 45 mins by ABPP assay. The format is tissue-based. An outline of the steps: as §5

The source made the active and inactive calls. The calls are words filed in the database; no cut-off is given here. A value given as a limit tells only on which side of the number the result lay.

Cannabinoid receptor 2 (Mus musculus), sequence (P47936 whole entry): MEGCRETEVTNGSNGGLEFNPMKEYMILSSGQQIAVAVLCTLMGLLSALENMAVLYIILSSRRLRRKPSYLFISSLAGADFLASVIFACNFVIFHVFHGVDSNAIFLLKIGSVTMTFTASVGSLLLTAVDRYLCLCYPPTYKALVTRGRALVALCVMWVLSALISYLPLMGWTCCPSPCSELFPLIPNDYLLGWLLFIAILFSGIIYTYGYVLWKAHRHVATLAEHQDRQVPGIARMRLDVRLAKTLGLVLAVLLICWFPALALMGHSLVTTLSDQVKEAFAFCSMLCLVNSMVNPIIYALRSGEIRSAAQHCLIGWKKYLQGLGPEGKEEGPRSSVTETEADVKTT

Regarding `CN(C)c1ccc(C2CCN(C(=O)Oc3cccc(N4CCS(=O)(=O)CC4)c3)CC2)cc1`, the IC50 in data set [1] is 6.9 nM; on Monoglyceride lipase, over 1000 nM; in [14], 2.4 nM. For the same compound, the values for the concentration at 0.25 h in data set [2] and in data set [15] were 0.746 µg/mL and 1.11 µg/mL, respectively. Also, the Ratio IC50 was over 1000 in [3]; 2 to 3 in data set [6]; over 1000 in the data set filed under Homo sapiens [12]; over 1000 in the data set filed under Homo sapiens [13]; over 1000 in [18]. Further, the outcome in [4], in [7], in data set [9] and in data set [19] was inactive. The half-life in data set [5] was over 60 min; in data set [8], over 60 min; in data set [10], 15 to 25 min; in data set [11] it was over 60 min; in data set [16], over 60 min; in data set [17], 15 to 25 min. Also, the half-life in data set [20] is over 60 min; in data set [21] it was over 60 min; in [22], 15 to 25 min.
With `O=C(Nc1cccnn1)N1CCC(=Cc2cccc(Oc3ccc(C(F)(F)F)cn3)c2)CC1`, the inhibition result in data set [23] and in [24] was “inactive” throughout. The inhibition entry in data set [25] is “Active”.

Source of the values: ChEMBL document CHEMBL4359929, “Piperidine and piperazine inhibitors of fatty acid amide hydrolase targeting excitotoxic pathology” (Bioorg Med Chem, 2019).
